Converted amounts (≈) assume the structure as drawn. The source made the active and inactive calls. The calls are words filed in the database; no cut-off is given here.
Columns and labels:
Nakaseomyces glabratus = experiment: Antifungal activity against Candida glabrata ATCC 2001 after 48 hrs by broth microdilution method; assay type: functional; conditions: ATCC 2001, 48 h
In short: (§1)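 Broth microdilution per NCCLS guidelines in MOPS-buffered RPMI 1640; starting inoculum 1-5 x 10^3 CFU/mL; plates incubated at 35 °C; MIC recorded after 48 h; fluconazole as reference; experiments repeated three times.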

Candida albicans [1] = experiment: Antifungal activity against Candida albicans ATCC 66027 after 48 hrs by broth microdilution method; assay type: functional; conditions: ATCC 66027, 48 h; in short: as §1
Candida albicans [2] = experiment: Antifungal activity against Candida albicans ATCC 14053 after 48 hrs by broth microdilution method; assay type: functional; conditions: ATCC 14053, 48 h; in short: as §1
Candida albicans [3] = experiment: Antifungal activity against Candida albicans ATCC 10231 after 48 hrs by broth microdilution method; assay type: functional; conditions: ATCC 10231, 48 h; in short: as §1
Candida albicans [4] = experiment: Antifungal activity against Candida albicans patient isolate after 48 hrs by broth microdilution method; assay type: functional; in short: as §1
[5] = tested on: Trichophyton mentagrophytes; experiment: Antifungal activity against Trichophyton mentagrophytes after 48 hrs by broth microdilution method; assay type: functional; in short: as §1
Sporothrix schenckii = experiment: Antifungal activity against Sporothrix schenckii after 48 hrs by broth microdilution method; assay type: functional; in short: as §1
Cryptococcus neoformans = experiment: Antifungal activity against Cryptococcus neoformans after 48 hrs by broth microdilution method; assay type: functional; in short: as §1
[6] = Selectivity index, ratio of IC50 for human HeLa cells to MIC for metronidazole-susceptible Trichomonas vaginalis; assay type: toxicity; conditions: read-out: Selectivity Index
[7] = Selectivity index, ratio of IC50 for human HeLa cells to MIC for metronidazole-resistant Trichomonas vaginalis CDC085 ATCC 50143; assay type: toxicity; conditions: read-out: Selectivity Index
HeLa = experiment: Cytotoxicity against human HeLa cells after 24 hrs by MTT assay; assay type: cell-based
Trichomonas vaginalis [8] = experiment: Antitrichomonas activity against metronidazole-resistant Trichomonas vaginalis CDC085 ATCC 50143 assessed as decrease in cell viability after 48 hrs by trypan blue exclusion method; assay type: functional; conditions: CDC085 ATCC 50143, 48 h
Trichomonas vaginalis [9] = experiment: Antitrichomonas activity against metronidazole-susceptible Trichomonas vaginalis assessed as decrease in cell viability after 48 hrs by trypan blue exclusion method; assay type: functional
Trichomonas vaginalis [10] = experiment: Potency index, ratio of metronidazole MIC to test compound MIC for metronidazole-resistant Trichomonas vaginalis CDC085 ATCC 50143; assay type: functional
Trichomonas vaginalis [11] = experiment: Selectivity ratio of MIC for metronidazole-resistant Trichomonas vaginalis CDC085 ATCC 50143 to MIC for metronidazole-susceptible Trichomonas vaginalis; assay type: functional
Candida albicans [12] = experiment: Antifungal activity against Candida albicans MTCC 183 after 48 hrs by broth microdilution method; assay type: functional; conditions: MTCC 183, 48 h; in short: as §1
Candida parapsilosis = experiment: Antifungal activity against Candida parapsilosis ATCC 22019 after 48 hrs by broth microdilution method; assay type: functional; conditions: Lodderomyces parapsilosis, ATCC 22019, 48 h; in short: as §1
Trichomonas vaginalis [13] = experiment: Potency index, ratio of metronidazole MIC to test compound MIC for metronidazole-susceptible Trichomonas vaginalis; assay type: functional
Plasmodium falciparum [14] = experiment: Antimalarial activity against chloroquine-sensitive Plasmodium falciparum 3D7 infecetd in RBC after 72 hrs by SYBR Green dye-based fluorescence assay; assay type: functional, organism-based; conditions: 3D7, Erythrocyte
Plasmodium falciparum [15] = experiment: Antimalarial activity against chloroquine-resistant Plasmodium falciparum K1 infecetd in RBC after 72 hrs by SYBR Green dye-based fluorescence assay; assay type: functional, organism-based; conditions: K1, Erythrocyte
Trichomonas vaginalis [16] = experiment: Antitrichomonas activity against metronidazole-susceptible Trichomonas vaginalis infected in mouse assessed as growth of abscess at 50 to 100 mg/kg, po administered for […] post last dose (reference value: 96.55 mm'2); assay type: functional
Trichomonas vaginalis [17] = experiment: Antitrichomonas activity against metronidazole-susceptible Trichomonas vaginalis infected in mouse assessed as growth of abscess at 50 mg/kg, po administered for 7 days measured on day 7 post last dose (reference value: 96.5 mm'2); assay type: functional
Trichomonas vaginalis [18] = experiment: Antitrichomonas activity against metronidazole-susceptible Trichomonas vaginalis infected in mouse assessed as growth of abscess at 100 mg/kg, po administered for 7 days measured on day 7 post last dose (reference value: 96.5 mm'2); assay type: functional
[19] = Cmax in Sprague-Dawley rat at 50 mg/kg, po measured up to 24 hrs by LC-MS/MS analysis; assay type: ADME, organism-based; set-up: dose 50 mg/kg, route oral; conditions: in vivo
In short: (§2)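 Male rats fasted 12-16 h before dosing (n = 4 per time point). Each received a single 50 mg/kg oral dose as a 12.5 mg/mL suspension in 1% w/v gum acacia in water, given by feeding needle. Serum was sampled up to 24 h, cleaned up by protein precipitation and assayed by LC-MS/MS (MRM, phenacetin internal standard, linear 1-200 ng/mL). Parameters were derived by non-compartmental analysis.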

[20] = Tmax in Sprague-Dawley rat at 50 mg/kg, po measured up to 24 hrs by LC-MS/MS analysis; assay type: ADME, organism-based; conditions: in vivo; in short: as §2
Rattus norvegicus [21] = experiment: AUClast in Sprague-Dawley rat at 50 mg/kg, po measured up to 24 hrs by LC-MS/MS analysis; assay type: ADME, organism-based; set-up: time < 24 hr, dose 50 mg/kg, route oral; conditions: in vivo; in short: as §2
[22] = Elimination half life in Sprague-Dawley rat at 50 mg/kg, po measured up to 24 hrs by LC-MS/MS analysis; assay type: ADME, organism-based; conditions: in vivo, read-out: beta t1/2 (converted); in short: as §2
Rattus norvegicus [23] = experiment: Clearance in Sprague-Dawley rat at 50 mg/kg, po measured up to 24 hrs by LC-MS/MS analysis; assay type: ADME, organism-based; conditions: in vivo; in short: as §2
Rattus norvegicus [24] = experiment: Volume of distribution at steady state in Sprague-Dawley rat at 50 mg/kg, po measured up to 24 hrs by LC-MS/MS analysis; assay type: ADME, organism-based; conditions: in vivo; in short: as §2
Trichomonas vaginalis [25] = experiment: Inhibition of free sulfhydryl group in Trichomonas vaginalis at MIC after 24 hrs by mBBr dye-based fluorescence microscopic method
In short: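 Cells were pelleted (700 xg, 10 min, 4°C) and washed in PBS. They were then labelled in the dark with a fluorometric thiol detector prediluted 100x. Imaging used epifluorescence microscopy through a UV-1A filter, with the same exposure for all samples, and was assessed qualitatively.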

CN(C)C(=S)SC(=S)N1CCN(c2ncccn2)CC1
MIC (Nakaseomyces glabratus): 153 µM (≈ 50.1 µg/mL) | MIC (Candida albicans [1]): 38.2 µM (≈ 12.5 µg/mL) | MIC (Candida albicans [2]): 153 µM (≈ 50.1 µg/mL) | MIC (Candida albicans [3]): 153 µM (≈ 50.1 µg/mL) | MIC (Candida albicans [4]): 153 µM (≈ 50.1 µg/mL) | MIC [5]: 153 µM (≈ 50.1 µg/mL) | MIC (Sporothrix schenckii): 153 µM (≈ 50.1 µg/mL) | MIC (Cryptococcus neoformans): 153 µM (≈ 50.1 µg/mL) | selectivity ratio [6]: 1050 | selectivity ratio [7]: 131 | IC50 (HeLa): > 5000 µM | MIC (Trichomonas vaginalis [8]): 38.2 µM (≈ 12.5 µg/mL) | MIC (Trichomonas vaginalis [9]): 4.77 µM (≈ 1.56 µg/mL) | Ratio (Trichomonas vaginalis [10]): 9.5 | selectivity ratio (Trichomonas vaginalis [11]): 8 | MIC (Candida albicans [12]): 76.5 µM (≈ 25 µg/mL) | MIC (Candida parapsilosis): 153 µM (≈ 50.1 µg/mL) | Ratio (Trichomonas vaginalis [13]): 3.8 | IC50 (Plasmodium falciparum [14]): 0.76 µM | IC50 (Plasmodium falciparum [15]): 1.85 µM | Activity (Trichomonas vaginalis [16]): 1 - 2.5 mm2 | Activity (Trichomonas vaginalis [17]): 1.57 mm2 | Activity (Trichomonas vaginalis [18]): 0.79 mm2 | Cmax [19]: 47.1 ng/mL | Tmax [20]: 2 h | AUClast (Rattus norvegicus [21]): 140.5 ng·h/mL | half-life [22]: 2.6 h | CL (Rattus norvegicus [23]): 81.7 mL/min/kg | Vdss (Rattus norvegicus [24]): 12.6 L/kg | inhibition (Trichomonas vaginalis [25]): Active

CN(C)C(=S)SC(=S)N1CCN(C(=S)Nc2ccccc2)CC1
MIC (Nakaseomyces glabratus): > 130 µM | MIC (Candida albicans [1]): > 130 µM | MIC (Candida albicans [2]): > 130 µM | MIC (Candida albicans [3]): > 130 µM | MIC (Candida albicans [4]): > 130 µM | MIC [5]: 130 µM (≈ 50 µg/mL) | MIC (Sporothrix schenckii): 130 µM (≈ 50 µg/mL) | MIC (Cryptococcus neoformans): > 130 µM | selectivity ratio [6]: > 617 | selectivity ratio [7]: > 154 | IC50 (HeLa): > 5000 µM | MIC (Trichomonas vaginalis [8]): 32.5 µM (≈ 12.5 µg/mL) | MIC (Trichomonas vaginalis [9]): 8.1 µM (≈ 3.12 µg/mL) | Ratio (Trichomonas vaginalis [10]): 11.4 | MIC (Candida albicans [12]): > 130 µM | MIC (Candida parapsilosis): > 130 µM | Ratio (Trichomonas vaginalis [13]): 2.2 | IC50 (Plasmodium falciparum [14]): 0.72 µM | IC50 (Plasmodium falciparum [15]): 1.66 µM

CN(C)C(=S)SC(=S)N1CCN(C(=O)c2ccco2)CC1
MIC (Nakaseomyces glabratus): 146 µM (≈ 50.1 µg/mL) | MIC (Candida albicans [1]): 72.9 µM (≈ 25 µg/mL) | MIC (Candida albicans [2]): 146 µM (≈ 50.1 µg/mL) | MIC (Candida albicans [3]): 146 µM (≈ 50.1 µg/mL) | MIC (Candida albicans [4]): 146 µM (≈ 50.1 µg/mL) | MIC [5]: 72.9 µM (≈ 25 µg/mL) | MIC (Sporothrix schenckii): 72.9 µM (≈ 25 µg/mL) | MIC (Cryptococcus neoformans): 146 µM (≈ 50.1 µg/mL) | selectivity ratio [6]: 130 | selectivity ratio [7]: 16 | IC50 (HeLa): 2380 µM | MIC (Trichomonas vaginalis [8]): 146 µM (≈ 50.1 µg/mL) | MIC (Trichomonas vaginalis [9]): 18.2 µM (≈ 6.26 µg/mL) | Ratio (Trichomonas vaginalis [10]): 1.3 - 9.5 | MIC (Candida albicans [12]): 72.9 µM (≈ 25 µg/mL) | MIC (Candida parapsilosis): 146 µM (≈ 50.1 µg/mL) | Ratio (Trichomonas vaginalis [13]): 1 - 3.8 | IC50 (Plasmodium falciparum [14]): 0.79 µM | IC50 (Plasmodium falciparum [15]): 1.76 µM

Cc1ncc([N+](=O)[O-])n1CCO [METRONIDAZOLE]
selectivity ratio [6]: > 277 | selectivity ratio [7]: > 13 | IC50 (HeLa): > 5000 µM | MIC (Trichomonas vaginalis [8]): 365 µM (≈ 62.6 µg/mL) | MIC (Trichomonas vaginalis [9]): 18.2 µM (≈ 3.12 µg/mL) | Activity (Trichomonas vaginalis [17]): 2.35 mm2

CN(C)C(=S)SC(=S)N1CCN(C(=O)OC(C)(C)C)CC1
MIC (Nakaseomyces glabratus): 143 µM (≈ 49.9 µg/mL) | MIC (Candida albicans [1]): 71.4 µM (≈ 25 µg/mL) | MIC (Candida albicans [2]): 143 µM (≈ 49.9 µg/mL) | MIC (Candida albicans [3]): 143 µM (≈ 49.9 µg/mL) | MIC (Candida albicans [4]): 143 µM (≈ 49.9 µg/mL) | MIC [5]: 143 µM (≈ 49.9 µg/mL) | MIC (Sporothrix schenckii): 143 µM (≈ 49.9 µg/mL) | MIC (Cryptococcus neoformans): 143 µM (≈ 49.9 µg/mL) | selectivity ratio [6]: 73 | selectivity ratio [7]: 18 | IC50 (HeLa): 1310 µM | MIC (Trichomonas vaginalis [8]): 71.4 µM (≈ 25 µg/mL) | MIC (Trichomonas vaginalis [9]): 17.9 µM (≈ 6.24 µg/mL) | Ratio (Trichomonas vaginalis [10]): 1.3 - 9.5 | MIC (Candida albicans [12]): 143 µM (≈ 49.9 µg/mL) | MIC (Candida parapsilosis): 143 µM (≈ 49.9 µg/mL) | Ratio (Trichomonas vaginalis [13]): 1 - 3.8 | IC50 (Plasmodium falciparum [14]): 0.78 µM | IC50 (Plasmodium falciparum [15]): 1.74 µM

— ChEMBL document CHEMBL4138228, “Substituted carbamothioic amine-1-carbothioic thioanhydrides as novel trichomonicidal fungicides: Design, synthesis, and biology” (Eur J Med Chem, 2018)
